Source: paper PMC6702078 (Biochemical pharmacology, 2019)

Legend:
PSA expression = PSA expression by Western blot in LNCaP expressing AR-V7; format: cell-based, human; settings: LNCaP stably expressing AR-V7, 10μM, 24 hrs
In short: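 Cells were lysed in 1x SDS sample buffer (1 × 10^7 cells/ml) and boiled 5 min. PSA and AR levels were assessed by SDS-PAGE and Western blot.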

[1] = tested on: androgen-dependent LNCaP PC cells; assay: Cell viability; format: cell-based, human; settings: for effect on viability: escalating concentrations, 96 hours (Fig.5C); for IC20 / IC50 / IC70 / IC90: Homo sapiens, 96 h; for IC20: read-out: ED20; for IC50: read-out: ED50; for IC70: read-out: ED70; for IC90: read-out: ED90
[2] = tested on: castration-resistant PC-3 PC cells; assay: Cell viability; format: cell-based, human; settings: for effect on viability: PC-3, escalating concentrations, 96 hours (Fig.5D); for IC20 / IC50 / IC70 / IC90: Homo sapiens, 96 h; for IC20: read-out: ED20; for IC50: read-out: ED50; for IC70: read-out: ED70; for IC90: read-out: ED90
[3] = tested on: castration-resistant DU-145 PC cells; assay: Cell viability; format: cell-based, human; settings: for effect on viability: DU-145, escalating concentrations, 96 hours (Fig.5E); for ED20 / ED50 / ED70 / ED90: DU-145, 96 hours, CellTiter Blue
[4] = tested on: AR transcriptional activity; assay: AR luciferase reporter assay in LNCaP with R1881; format: cell-based, human; settings: R1881 2.5nM, 8 hrs
[5] = tested on: PARP1 enzymatic activity in PC cells; assay: PARP-1 inhibitory assay in human cell culture; format: cell-based
In short: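 Graded doses of test compound were added in complete medium for 24 or 48 h. Cells were lysed in SDS sample buffer at 1 × 10^7 cells/ml and boiled 5 min. Poly(ADP-ribose) was assessed by SDS-PAGE and Western blot with mouse anti-pADPr (1:500).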

[6] = Kinetic aqueous solubility in PBS; format: physicochemical; settings: phosphate buffered saline, pH 7.4, aqueous buffer, kinetic from dmso stock
[7] = Mouse liver microsome stability; format: in vitro ADME; settings: male, CD-1, mouse, liver microsomes, pH 7.4
[8] = Human liver microsome stability; format: in vitro ADME; settings: both, liver microsomes, pH 7.4
Mouse plasma stability = format: in vitro ADME; settings: for half-life at 1 μM: male, C57BL/6, mouse, pH 7.4
hCYP3A4 = hCYP3A4 (Homo sapiens, UniProt P08684); assay: Cytochrome P450 inhibition CYP3A4; format: in vitro ADME
hCYP2D6 = hCYP2D6 (Homo sapiens, UniProt P10635); assay: Cytochrome P450 inhibition CYP2D6; format: in vitro ADME
hCYP2C9 = hCYP2C9 (Homo sapiens, UniProt P11712); assay: Cytochrome P450 inhibition CYP2C9; format: in vitro ADME
PARP-1 = PARP-1 (Homo sapiens, UniProt P09874); assay: PARP-1 activity assay in cell free system; format: biochemical; settings: inhibitors at 10μM; pADPr Western blot and colorimetric assay (Fig.4C-D)
In short: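 Commercial PARP-1 enzyme was activated by either H4 histone or endonuclease-digested plasmid DNA, with NAD and inhibitor or water, in PARP-1 reaction buffer (Tris pH 8.0, MgCl2, Triton X-100). Reactions ran 30 min at room temperature. pADPr was detected by SDS-PAGE and anti-pADPr Western blot, relative to DMSO-treated mixtures. Inhibitors were tested at 10 μM.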

[9] = tested on: LNCaP expressing both wild-type and constitutively active AR splice variant AR-V7; assay: Cell viability; format: cell-based, human; settings: LNCaP AR-V7, 96 hours, CellTiter Blue, XLfit
[10] = tested on: AR transcriptional activity; assay: AR luciferase reporter assay in LNCaP expressing AR-V7; format: cell-based, human; settings: LNCaP stably expressing AR-V7, luciferase, 8 hrs

Chain of hCYP2D6 (P10635 whole entry): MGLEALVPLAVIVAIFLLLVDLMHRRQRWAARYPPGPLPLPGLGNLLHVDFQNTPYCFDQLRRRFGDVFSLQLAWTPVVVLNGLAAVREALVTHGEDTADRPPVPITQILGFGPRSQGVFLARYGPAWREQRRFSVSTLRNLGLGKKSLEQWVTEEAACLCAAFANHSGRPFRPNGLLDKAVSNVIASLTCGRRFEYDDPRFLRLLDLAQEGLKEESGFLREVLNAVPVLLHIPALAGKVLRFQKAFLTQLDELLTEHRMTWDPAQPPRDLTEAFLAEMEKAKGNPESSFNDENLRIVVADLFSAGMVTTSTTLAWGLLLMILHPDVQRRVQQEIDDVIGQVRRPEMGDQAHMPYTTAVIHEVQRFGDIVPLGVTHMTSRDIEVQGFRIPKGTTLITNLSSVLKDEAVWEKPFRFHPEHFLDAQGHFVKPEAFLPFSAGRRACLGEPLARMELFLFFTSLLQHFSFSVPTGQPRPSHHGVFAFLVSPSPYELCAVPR
Chain of hCYP2C9 (P11712 whole entry): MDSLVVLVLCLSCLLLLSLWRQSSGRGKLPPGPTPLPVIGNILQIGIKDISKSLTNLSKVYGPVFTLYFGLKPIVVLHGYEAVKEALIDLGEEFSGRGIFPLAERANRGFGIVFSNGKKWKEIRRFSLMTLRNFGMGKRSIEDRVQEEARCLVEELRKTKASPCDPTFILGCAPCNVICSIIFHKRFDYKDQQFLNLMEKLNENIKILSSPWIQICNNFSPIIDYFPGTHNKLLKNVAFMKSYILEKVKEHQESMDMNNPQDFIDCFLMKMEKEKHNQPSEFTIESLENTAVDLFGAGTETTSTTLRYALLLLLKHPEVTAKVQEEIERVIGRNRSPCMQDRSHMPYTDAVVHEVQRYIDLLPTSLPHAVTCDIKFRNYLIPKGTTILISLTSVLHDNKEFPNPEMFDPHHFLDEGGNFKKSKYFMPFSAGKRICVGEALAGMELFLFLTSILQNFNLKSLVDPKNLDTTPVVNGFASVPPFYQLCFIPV
Chain of hCYP3A4 (P08684 whole entry): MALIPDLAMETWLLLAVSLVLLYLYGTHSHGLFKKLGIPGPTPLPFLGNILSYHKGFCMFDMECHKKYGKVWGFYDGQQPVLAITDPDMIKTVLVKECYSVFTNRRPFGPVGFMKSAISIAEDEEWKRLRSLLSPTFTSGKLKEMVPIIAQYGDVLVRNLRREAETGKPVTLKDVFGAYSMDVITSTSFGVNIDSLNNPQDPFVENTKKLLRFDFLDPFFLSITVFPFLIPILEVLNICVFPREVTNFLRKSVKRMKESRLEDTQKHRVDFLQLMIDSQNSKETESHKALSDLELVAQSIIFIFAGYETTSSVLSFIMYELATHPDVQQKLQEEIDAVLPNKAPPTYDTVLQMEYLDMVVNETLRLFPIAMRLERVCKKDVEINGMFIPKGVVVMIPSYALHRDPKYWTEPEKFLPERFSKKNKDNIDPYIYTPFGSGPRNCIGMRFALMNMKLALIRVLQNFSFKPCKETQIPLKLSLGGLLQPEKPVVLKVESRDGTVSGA
Chain of PARP-1 (P09874 whole entry): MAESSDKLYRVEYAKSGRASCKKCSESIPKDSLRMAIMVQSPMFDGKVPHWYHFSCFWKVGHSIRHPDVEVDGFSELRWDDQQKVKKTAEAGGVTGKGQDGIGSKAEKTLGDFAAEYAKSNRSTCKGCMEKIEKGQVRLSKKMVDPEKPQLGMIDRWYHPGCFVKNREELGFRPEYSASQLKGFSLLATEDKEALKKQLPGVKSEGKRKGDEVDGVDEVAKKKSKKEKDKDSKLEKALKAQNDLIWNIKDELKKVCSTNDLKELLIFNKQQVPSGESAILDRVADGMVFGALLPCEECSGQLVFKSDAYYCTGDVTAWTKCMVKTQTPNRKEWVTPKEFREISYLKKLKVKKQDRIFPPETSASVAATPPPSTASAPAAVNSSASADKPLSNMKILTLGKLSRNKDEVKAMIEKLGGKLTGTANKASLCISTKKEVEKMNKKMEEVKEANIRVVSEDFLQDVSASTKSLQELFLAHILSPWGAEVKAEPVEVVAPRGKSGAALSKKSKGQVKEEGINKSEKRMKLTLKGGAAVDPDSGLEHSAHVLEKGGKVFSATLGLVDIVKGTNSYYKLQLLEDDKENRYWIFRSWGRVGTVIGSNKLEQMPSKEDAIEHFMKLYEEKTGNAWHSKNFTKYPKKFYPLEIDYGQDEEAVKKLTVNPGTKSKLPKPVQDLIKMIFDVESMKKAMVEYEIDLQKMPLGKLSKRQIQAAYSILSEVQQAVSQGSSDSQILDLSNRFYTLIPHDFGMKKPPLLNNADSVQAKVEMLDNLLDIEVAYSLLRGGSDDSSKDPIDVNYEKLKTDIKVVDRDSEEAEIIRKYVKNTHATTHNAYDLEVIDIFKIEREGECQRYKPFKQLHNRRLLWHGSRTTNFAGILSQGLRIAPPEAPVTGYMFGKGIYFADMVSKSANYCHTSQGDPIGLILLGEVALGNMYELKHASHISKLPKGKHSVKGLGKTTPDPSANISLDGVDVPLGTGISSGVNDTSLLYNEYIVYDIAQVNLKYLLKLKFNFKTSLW

Row | effect on R1881-mediated AR transcriptional activity [4] | IC50 [1] [µM] | IC90 [1] [µM] | IC50 [2] [µM] | IC90 [2] [µM] | solubility at 90 min [6] [µM] | remaining at 1 h, 1 μM [7] [%] | half-life at 1 μM [8] [min] | microsomal CLint at 1 μM [8] [µL/min/mg] | remaining at 1 h, 1 μM [8] [%] | half-life at 1 μM (Mouse plasma stability; mouse plasma) [min] | IC50 (hCYP3A4) [µM] | Compound | IC20 [1] [µM] | IC70 [1] [µM] | IC20 [2] [µM] | IC70 [2] [µM] | ED20 [3] [µM] | ED50 [3] [µM] | ED70 [3] [µM] | ED90 [3] [µM] | also measured
1 |  |  |  |  |  |  |  |  |  |  |  |  | CNC(=O)c1ccc(N2C(=S)N(c3ccc(C#N)c(C(F)(F)F)c3)C(=O)C2(C)C)cc1F [Enzalutamide] |  |  |  |  |  |  |  |  | effect on PSA expression (PSA expression): negligible inhibitory effect
2 | only weak inhibitory effects |  |  |  |  |  |  |  |  |  |  |  | Cl.O=C(CN1CCCCC1)OC1CCCCCCCCCCC1 [FC-7218, Cyclododecyl 2-(piperidin-1-yl)acetate hydrochloride] |  |  |  |  |  |  |  |  | effect on viability [1]: no significant effect; effect on viability [2]: no significant effect; effect on viability [3]: no significant effect; effect on the PARP1 enzymatic activity in PC cells [5]: insignificant effect
3 | only weak inhibitory effects |  |  |  |  |  |  |  |  |  |  |  | Cl.O=C(CN1CCCCC1)NC1CCCCCCCCCCC1 [FC-7219, N-cyclododecyl-2-(piperidin-1-yl)acetamide hydrochloride] |  |  |  |  |  |  |  |  | effect on viability [1]: no significant effect; effect on viability [2]: no significant effect; effect on viability [3]: no significant effect; effect on the PARP1 enzymatic activity in PC cells [5]: insignificant effect
4 | only weak inhibitory effects | 15.2 | 84.2 | 36.8 | 310 | 191 | 101 | 1.6 | 850 | 100 | > 240 | 1.93 | C[N+]1(CC(=O)NC2CCCCCCCCCCC2)CCCCC1.[I-] [FC-7220, 1-[(Cyclododecylcarbamoyl)methyl]-1-methylpiperidin-1-ium iodide] | 5.1 | 29.4 | 9.6 | 83.7 | 10.0 | 37.2 | 82.7 | 296.1 | IC50 (hCYP2D6): 2.37 µM; IC50 (hCYP2C9): > 10 µM; PARP-1 inhibitory activity in cell free system (PARP-1): reduced anti-PARP-1 activity
5 |  |  |  |  |  |  |  |  |  |  |  |  | O=C(CN1CCC1)OC1CCCCCCCCCCC1 [MC-270008, Cyclododecyl 2-(azetidin-1-yl)acetate] |  |  |  |  |  |  |  |  | PARP-1 inhibitory activity in cell free system (PARP-1): diminished capacity to inhibit PARP-1; effect on the PARP1 enzymatic activity in PC cells [5]: insignificant effect
6 |  | 3 | 19.4 | 22.4 | 85 | 125 | 98 | 1.9 | 721 | 92 | 57.2 | 2.98 | C[N+]1(CC(=O)OC2CCCCCCCCCCC2)CCCC1.[I-] [MC-270016, 1-(2-(Cyclododecyloxy)-2-oxoethyl)-1-methylpyrrolidin-1-ium iodide] | 0.9 | 6.1 | 9.6 | 37.4 | 13.3 | 38.6 | 73.9 | 208.1 | IC50 (hCYP2D6): 8.54 µM; IC50 (hCYP2C9): > 10 µM
7 |  | 2.3 | 10.1 | 17.5 | 40.8 | 140 | 87 | 1.2 | 1200 | 95 | 35.9 | 1.7 | C[N+]1(CC(=O)OC2CCCCCCCCCCC2)CCCCCC1.[I-] [MC-270017, 1-(2-(Cyclododecyloxy)-2-oxoethyl)-1-methylazepan-1 ium iodide] | 0.9 | 4.1 | 10.2 | 24.2 | 10.6 | 20.9 | 31.6 | 61.1 | IC50 (hCYP2D6): 4.4 µM; IC50 (hCYP2C9): > 10 µM
8 |  | 3.1 | 12.2 | 14.6 | 48.1 | 95.2 | 84 | 1.2 | 1150 | 92 | 19.6 | 4.67 | CC1(C)CC[N+](C)(CC(=O)OC2CCCCCCCCCCC2)CC1.[I-] [MC-270019, 1-(2-(Cyclododecyloxy)-2-oxoethyl)-1,4,4-trimethylpiperidin-1-ium iodide] | 1.3 | 5.2 | 6.9 | 23.1 | 10.9 | 24.6 | 40.4 | 89.1 | IC50 (hCYP2D6): 9.93 µM; IC50 (hCYP2C9): > 10 µM
9 |  | 11.2 | 52.1 | 60.6 | 3270 | 110 | 88 | 1.3 | 1070 | 85 | 118 | 3.92 | C[N+]1(CC(=O)OC2CCCCCCCCCCC2)CCSCC1.[I-] [MC-270021, 4-(2-(Cyclododecyloxy)-2-oxoethyl)-4-methylthiomorpholin-4-ium iodide] | 4.2 | 20.3 | 4.9 | 282 |  |  |  |  | IC50 (hCYP2D6): 9.25 µM; IC50 (hCYP2C9): > 10 µM
10 | only weak inhibitory effects | 20.4 | 4450 | 9.3 | 384 |  |  |  |  |  |  |  | O=C(c1cc(Cc2n[nH]c(=O)c3ccccc23)ccc1F)N1CCN(C(=O)C2CC2)CC1 [Olaparib, reference compound] | 0.7 | 163 | 0.9 | 39 | 1.2 | 7.4 | 22.0 | 125.8 | ED20 [9]: 7.3 µM; ED50 [9]: 61.9 µM; ED70 [9]: 228.7 µM; ED90 [9]: 1835 µM; effect on AR transcriptional activity [10]: negligible inhibitory effect; effect on PSA expression (PSA expression): negligible inhibitory effect
11 | only weak inhibitory effects | 26.7 | 155 | 7 | 157 |  |  |  |  |  |  |  | CNCc1ccc(-c2[nH]c3cc(F)cc4c3c2CCNC4=O)cc1 [Rucaparib, reference compound] |  | 52.6 | 1 | 23.2 | 0.9 | 5.0 | 14.8 | 82.7 | 
12 | only weak inhibitory effects | 55.6 | 768 | 70.5 | 1630 |  |  |  |  |  |  |  | C[C@]1(c2nc3c(C(N)=O)cccc3[nH]2)CCCN1 [Veliparib, reference compound] | 10.6 | 153 | 9.7 | 237 | 6.7 | 36.7 | 104.0 | 547.2 | 
13 |  |  |  |  |  |  |  |  |  |  |  |  | CCN(CC)CCOC(=O)c1ccc(N)cc1 [procaine, reference compound] |  |  |  |  |  |  |  |  | stable in PBS (Mouse plasma stability; PBS pH 7.4, 1 μM, 60 min, 37°C, typical value): 100%; degraded in plasma (Mouse plasma stability; mouse plasma, 1 μM, 60 min, 37°C, typical value): > 95%
